Data reported in ChEMBL document CHEMBL4699636, “Novel 2,7-Diazaspiro[4,4]nonane Derivatives to Inhibit Mouse and Human Osteoclast Activities and Prevent Bone Loss in Ovariectomized Mice without Affecting Bone Formation” (J Med Chem, 2020).
Active and inactive are the calls of the source. The rule behind the calls is not given here.

Columns and labels:
[1] = target: T1, Dedicator of cytokinesis protein 5 (Homo sapiens, UniProt Q9H7D0); assay: Inhibition of C-terminal 6-histidine tagged human DOCK5 (1212 to 1642 residues) expressed in Escherichia coli assessed as reduction in nucleotide exchange efficiency at 20 to 60 uM by N-methylanthraniloyl-GDP fluorescence based nucleotide exchange assay; settings: dose microM 20-60
T1 sequence (Q9H7D0 whole entry, the tested form may be a part): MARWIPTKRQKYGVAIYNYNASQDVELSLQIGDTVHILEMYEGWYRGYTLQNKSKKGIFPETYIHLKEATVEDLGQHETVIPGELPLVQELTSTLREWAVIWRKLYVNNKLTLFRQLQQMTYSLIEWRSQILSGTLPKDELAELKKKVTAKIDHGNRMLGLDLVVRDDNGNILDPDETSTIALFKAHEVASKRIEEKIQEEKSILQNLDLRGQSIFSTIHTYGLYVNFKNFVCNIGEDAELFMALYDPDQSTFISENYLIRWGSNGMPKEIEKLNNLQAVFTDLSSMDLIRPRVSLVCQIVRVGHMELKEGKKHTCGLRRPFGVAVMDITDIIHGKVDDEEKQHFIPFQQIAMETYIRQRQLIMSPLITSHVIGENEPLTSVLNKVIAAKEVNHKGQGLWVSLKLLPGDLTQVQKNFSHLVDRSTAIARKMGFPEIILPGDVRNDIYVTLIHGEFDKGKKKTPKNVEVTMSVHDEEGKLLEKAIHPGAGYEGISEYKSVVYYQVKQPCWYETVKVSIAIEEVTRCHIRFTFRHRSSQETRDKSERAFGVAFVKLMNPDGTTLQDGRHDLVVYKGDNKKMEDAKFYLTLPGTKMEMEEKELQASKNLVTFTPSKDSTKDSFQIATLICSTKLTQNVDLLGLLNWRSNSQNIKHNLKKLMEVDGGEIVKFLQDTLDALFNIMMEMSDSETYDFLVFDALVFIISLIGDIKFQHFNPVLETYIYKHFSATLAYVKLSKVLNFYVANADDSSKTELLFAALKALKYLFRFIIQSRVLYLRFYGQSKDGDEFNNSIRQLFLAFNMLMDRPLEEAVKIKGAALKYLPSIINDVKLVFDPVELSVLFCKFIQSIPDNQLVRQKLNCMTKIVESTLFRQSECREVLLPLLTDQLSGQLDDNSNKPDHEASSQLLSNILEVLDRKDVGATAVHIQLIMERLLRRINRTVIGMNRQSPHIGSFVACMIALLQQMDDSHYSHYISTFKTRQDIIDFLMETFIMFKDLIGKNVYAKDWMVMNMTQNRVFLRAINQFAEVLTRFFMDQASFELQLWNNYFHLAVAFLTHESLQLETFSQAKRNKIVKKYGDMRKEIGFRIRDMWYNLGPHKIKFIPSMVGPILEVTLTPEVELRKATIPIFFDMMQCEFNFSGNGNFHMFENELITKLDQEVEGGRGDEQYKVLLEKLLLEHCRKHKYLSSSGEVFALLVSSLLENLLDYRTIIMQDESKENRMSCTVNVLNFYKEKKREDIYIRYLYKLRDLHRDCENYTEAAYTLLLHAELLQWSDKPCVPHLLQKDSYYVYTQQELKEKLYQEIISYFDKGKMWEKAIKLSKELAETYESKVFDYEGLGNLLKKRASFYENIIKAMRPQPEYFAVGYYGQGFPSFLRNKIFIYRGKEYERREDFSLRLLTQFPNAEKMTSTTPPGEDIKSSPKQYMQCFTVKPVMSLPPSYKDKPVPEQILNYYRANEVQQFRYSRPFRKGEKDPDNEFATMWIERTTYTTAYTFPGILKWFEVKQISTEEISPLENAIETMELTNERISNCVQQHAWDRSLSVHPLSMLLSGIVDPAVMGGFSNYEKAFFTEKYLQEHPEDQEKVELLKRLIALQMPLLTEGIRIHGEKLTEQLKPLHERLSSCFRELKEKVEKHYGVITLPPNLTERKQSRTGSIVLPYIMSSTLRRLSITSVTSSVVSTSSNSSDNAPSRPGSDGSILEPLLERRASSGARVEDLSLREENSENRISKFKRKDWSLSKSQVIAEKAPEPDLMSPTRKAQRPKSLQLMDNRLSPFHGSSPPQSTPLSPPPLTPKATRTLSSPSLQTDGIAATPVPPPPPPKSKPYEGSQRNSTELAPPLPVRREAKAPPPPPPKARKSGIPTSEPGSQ
Method in brief: (§1)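 Mant-GDP-loaded His-tagged human RAC1 at 2.0 µM with 100 nM DOCK5 (residues 1212-1642) or TRIOGEF1 (R1232-T1550), both E. coli-expressed. Buffer: 50 mM Tris pH 8, 300 mM NaCl, 2 mM MgCl2, 1 mM DTT, 1% DMSO, 25 °C. Reaction started with 100 µM GTP. Fluorescence decay read at ex 360/em 440 nm, kobs by single-exponential fit, compound at 0, 20 or 60 µM, duplicates, as % of activity.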

Osteoclast [2] = assay: Inhibition of resorption activity of mouse peripheral blood cell-derived osteoclasts at 5-10 uM incubated for 48 hrs by Kossa-staining based assay; type: functional, tissue-based; settings: dose microM 5-10, time 48.0 hrs, in the assay text read “bone marrow-derived” for “peripheral blood cell-derived”
Method in brief: (§2)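 Osteoclasts from C57BL/6J mouse bone marrow, M-CSF then M-CSF 30 ng/mL plus RANKL 100 ng/mL. Day-3 cells reseeded on calcium phosphate-coated wells, compound added next day in 0.5% DMSO for 48 h, 8 wells per condition. 4 wells TRAP-stained for osteoclast counts, 4 von Kossa-stained for resorbed area. Activity expressed as resorption normalized to osteoclast number.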

[3] = system: Osteoclast (Homo sapiens); assay: Inhibition of resorption activity of human peripheral blood cell-derived osteoclasts at 1-20 uM incubated for 48 hrs by Kossa-staining based assay; settings: dose microM 1-20, time 48.0 hrs
[4] = target: Triple functional domain protein (Homo sapiens) (UniProt O75962); assay: Inhibition of C-terminal 6-histidine tagged human TRIOGEF1 (R1232 to T1550 residues) expressed in Escherichia coli assessed as reduction in nucleotide exchange efficiency at 20 to 60 uM by N-methylanthraniloyl-GDP fluorescence based nucleotide exchange assay; settings: dose microM 20-60; method in brief: as §1
[5] = system: Osteoclast (Homo sapiens); assay: Toxicity in human peripheral blood cell-derived osteoclasts assessed as reduction in osteoclasts number at 20 uM incubated for 48 hrs by TRAP-staining based assay
[6] = Toxicity in mouse peripheral blood cell-derived osteoclasts assessed as reduction in osteoclasts number at 5-10 uM incubated for 48 hrs by TRAP-staining based assay; type: tissue-based; settings: osteoclast, in the assay text read “bone marrow-derived” for “peripheral blood cell-derived”
Method in brief: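 Osteoclasts were derived from bone marrow of 4–8-week-old C57BL/6J mice, first with M-CSF 100 ng/mL for 48 h, then with M-CSF 30 ng/mL plus RANKL 100 ng/mL. At day 3 of differentiation they were detached with Accutase and seeded on calcium phosphate-coated wells. Next day, compound was added in 0.5% DMSO (8 wells/condition) for 48 h. Four wells were TRAP-stained (pH 5, tartrate, 1.5 h, 37 °C) and osteoclasts counted from images.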

[7] = target: T1, Dedicator of cytokinesis protein 5; assay: Inhibition of N-terminal GFP tagged human DOCK5 (1212-1642 residues) expressed in HEK293T cells assessed as reduction in exchange activity incubated for 1 hr by Western blot analysis based Rac-GTP pull-down assay; type: cell-based
Method in brief: (§3)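 HEK293T cells transiently expressing GFP-tagged DOCK5 DHR2 exchange domain (mouse, or human residues 1212-1642). Treated 1 h with compound in 1% DMSO, then lysed. Rac-GTP pulled down with GST-PakCRIB beads, 45 min at 4 °C, and detected by western blot. Band intensity normalized to lysate protein. Single dose 100 µM; dose-response in 1.5x steps for IC50.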

Osteoclast [8] = assay: Inhibition of resorption activity of mouse peripheral blood cell-derived osteoclasts at 8 uM incubated for 48 hrs by Kossa-staining based assay; type: functional, tissue-based; settings: in the assay text read “bone marrow-derived” for “peripheral blood cell-derived”; method in brief: as §2
[9] = target: Dedicator of cytokinesis protein 5 (Mus musculus) (UniProt B2RY04); assay: Inhibition of N-terminal GFP tagged mouse DOCK5 expressed in HEK293T cells assessed as reduction in exchange activity at 100 uM incubated for 1 hr by Western blot analysis based Rac-GTP pull-down assay; type: cell-based; method in brief: as §3
Chain of Dedicator of cytokinesis protein 5 (Mus musculus) (B2RY04 whole entry): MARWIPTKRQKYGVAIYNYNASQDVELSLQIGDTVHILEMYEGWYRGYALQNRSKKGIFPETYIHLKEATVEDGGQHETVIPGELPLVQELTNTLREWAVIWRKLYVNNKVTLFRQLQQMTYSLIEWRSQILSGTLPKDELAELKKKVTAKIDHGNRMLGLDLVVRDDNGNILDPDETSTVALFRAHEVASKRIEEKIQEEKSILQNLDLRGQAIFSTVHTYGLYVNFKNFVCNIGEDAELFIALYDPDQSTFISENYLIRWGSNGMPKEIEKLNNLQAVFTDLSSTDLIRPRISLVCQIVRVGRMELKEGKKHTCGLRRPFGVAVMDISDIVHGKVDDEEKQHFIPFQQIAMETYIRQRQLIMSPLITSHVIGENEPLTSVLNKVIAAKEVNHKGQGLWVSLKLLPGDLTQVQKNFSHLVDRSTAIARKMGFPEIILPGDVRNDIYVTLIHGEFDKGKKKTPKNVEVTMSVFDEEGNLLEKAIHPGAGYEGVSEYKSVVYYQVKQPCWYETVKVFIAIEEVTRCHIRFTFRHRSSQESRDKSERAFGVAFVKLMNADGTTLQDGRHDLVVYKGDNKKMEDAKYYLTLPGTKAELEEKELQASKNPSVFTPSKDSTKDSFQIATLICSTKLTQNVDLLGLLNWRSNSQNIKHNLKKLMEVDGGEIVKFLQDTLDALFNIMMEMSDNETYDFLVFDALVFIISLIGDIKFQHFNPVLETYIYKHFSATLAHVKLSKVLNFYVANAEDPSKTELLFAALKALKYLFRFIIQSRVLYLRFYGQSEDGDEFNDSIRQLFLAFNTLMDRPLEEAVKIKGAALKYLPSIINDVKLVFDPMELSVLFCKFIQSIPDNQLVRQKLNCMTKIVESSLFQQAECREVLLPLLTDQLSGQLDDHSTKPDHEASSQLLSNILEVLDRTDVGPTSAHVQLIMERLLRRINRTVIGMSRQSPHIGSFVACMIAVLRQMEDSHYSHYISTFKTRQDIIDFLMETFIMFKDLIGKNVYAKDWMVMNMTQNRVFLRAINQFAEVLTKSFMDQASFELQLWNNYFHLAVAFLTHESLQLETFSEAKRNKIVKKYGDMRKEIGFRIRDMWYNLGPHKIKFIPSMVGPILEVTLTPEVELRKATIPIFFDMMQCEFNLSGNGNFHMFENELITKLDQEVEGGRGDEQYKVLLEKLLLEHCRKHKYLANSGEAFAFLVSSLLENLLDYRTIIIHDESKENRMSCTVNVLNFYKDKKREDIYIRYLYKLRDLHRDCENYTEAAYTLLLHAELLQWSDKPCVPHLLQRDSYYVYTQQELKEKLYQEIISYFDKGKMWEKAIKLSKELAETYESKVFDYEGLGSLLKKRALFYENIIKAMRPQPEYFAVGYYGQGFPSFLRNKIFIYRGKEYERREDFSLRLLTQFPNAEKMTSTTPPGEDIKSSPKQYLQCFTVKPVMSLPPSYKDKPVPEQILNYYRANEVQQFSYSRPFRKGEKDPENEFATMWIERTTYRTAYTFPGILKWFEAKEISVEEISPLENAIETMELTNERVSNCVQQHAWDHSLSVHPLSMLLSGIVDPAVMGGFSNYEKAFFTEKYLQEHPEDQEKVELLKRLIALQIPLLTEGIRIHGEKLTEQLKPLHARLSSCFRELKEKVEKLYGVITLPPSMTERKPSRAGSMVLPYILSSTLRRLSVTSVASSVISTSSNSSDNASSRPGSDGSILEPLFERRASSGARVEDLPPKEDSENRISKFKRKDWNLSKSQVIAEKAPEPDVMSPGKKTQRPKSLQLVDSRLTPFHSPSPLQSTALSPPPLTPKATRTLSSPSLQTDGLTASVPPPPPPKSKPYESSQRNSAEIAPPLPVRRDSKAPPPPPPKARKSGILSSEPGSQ

[10] = target: Dedicator of cytokinesis protein 5 (Mus musculus) (UniProt B2RY04); assay: Inhibition of DOCK5 in mouse osteoclasts assessed as induction of podosome belt organization defects at 100 uM incubated for 4 hrs by immunofluorescence based assay; settings: Osteoclast
Method in brief: (§4)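 Mouse bone-marrow osteoclasts, differentiated with M-CSF and RANKL on coverslips. Compound added to 100 µM final, 0.5% DMSO, for 4 h. Cells fixed directly, or after medium change and overnight recovery, then stained for vinculin and actin (phalloidin) and viewed by widefield microscopy for podosome belt organization.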

[11] = target: Dedicator of cytokinesis protein 5 (Mus musculus) (UniProt B2RY04); assay: Inhibition of DOCK5 in mouse osteoclasts assessed as induction of podosome belt organization defects at 100 uM incubated for 4 hrs followed by compound wash out by overnight recovery by immunofluorescence based assay; type: tissue-based; settings: Osteoclast; method in brief: as §4
Mus musculus [12] = assay: Antiosteoporotic activity in C57BL6/J mouse model of OVX-induced bone loss assessed as trabecular separation level in femoral metaphysis at 100 ug/kg, sc QD for 4 weeks by histomorphometry (319.80 +/- 106.52 um); type: functional; settings: dose 100 µg/kg
[13] = Toxicity in C57BL6/J mouse model of OVX-induced bone loss assessed as effect on bone formation by measuring mineralizing mineral apposition rate level in femoral metaphysis at 100 ug/kg, sc QD for 4 weeks by histomorphometry (1.62 +/ 0.21 um/d (lcm)); type: organism-based; settings: in vivo, 0.1 mg/kg, 672 h, dose 100 µg/kg
Mus musculus [14] = assay: Antiosteoporotic activity in C57BL6/J mouse model of OVX-induced bone loss assessed as cortical thickness level in tibial diaphysis at 100 ug/kg, sc QD for 4 weeks by microCT analysis (179.27 +/- 7.57 um); type: functional; settings: dose 100 µg/kg
[15] = Toxicity in C57BL6/J mouse model of OVX-induced bone loss assessed as effect on bone formation by measuring osteocalcin level at 100 ug/kg, sc QD for 4 weeks […]; type: organism-based; settings: in vivo, 0.1 mg/kg, 672 h, dose 100 µg/kg
Mus musculus [16] = assay: Antiosteoporotic activity in C57BL6/J mouse model of OVX-induced bone loss assessed as degree of anisotropy (range 0-1) level in tibial metaphysis at 100 ug/kg, sc QD for 4 weeks by microCT analysis (0.53 +/- 0.07); type: functional; settings: dose 100 µg/kg
Mus musculus [17] = assay: Antiosteoporotic activity in C57BL6/J mouse model of OVX-induced bone loss assessed as trabecular pattern factor level in tibial metaphysis at 100 ug/kg, sc QD for 4 weeks by microCT analysis (17.17 +/- 3.41 […]); type: functional; settings: dose 100 µg/kg
[18] = Toxicity in C57BL6/J mouse model of OVX-induced bone loss assessed as effect on bone formation by measuring mineralizing surface per trabecular bone surface level in femoral metaphysis at 100 ug/kg, sc QD for 4 weeks by histomorphometry (27.90 +/ 8.22 %); type: organism-based; settings: in vivo, 0.1 mg/kg, 672 h, dose 100 µg/kg
[19] = Toxicity in C57BL6/J mouse model of OVX-induced bone loss assessed as effect on bone formation by measuring osteoblast surface per trabecular bone surface level in femoral metaphysis at 100 ug/kg, sc QD for 4 weeks by histomorphometry (5.03 +/ 2.92 %); type: organism-based; settings: in vivo, 0.1 mg/kg, 672 h, dose 100 µg/kg
Mus musculus [20] = assay: Antiosteoporotic activity in C57BL6/J mouse model of OVX-induced bone loss assessed as trabecular number level in femoral metaphysis at 100 ug/kg, sc QD for 4 weeks by histomorphometry (2.99 +/- 0.80 /mm); type: functional; settings: dose 100 µg/kg
Mus musculus [21] = assay: Antiosteoporotic activity in C57BL6/J mouse model of OVX-induced bone loss assessed as structure model index level in tibial metaphysis at 100 ug/kg, sc QD for 4 weeks by microCT analysis (1.92 +/- 0.19); type: functional; settings: dose 100 µg/kg
Mus musculus [22] = assay: Antiosteoporotic activity in C57BL6/J mouse model of OVX-induced bone loss assessed as trabecular thickness level in femoral metaphysis at 100 ug/kg, sc QD for 4 weeks by histomorphometry (39.96 +/- 5.42 um); type: functional; settings: dose 100 µg/kg
[23] = Toxicity in C57BL6/J mouse model of OVX-induced bone loss assessed as effect on body weight at 100 ug/kg, sc QD for 4 weeks; type: organism-based; settings: in vivo, 0.1 mg/kg, 672 h, dose 100 µg/kg
Mus musculus [24] = assay: Antiosteoporotic activity in C57BL6/J mouse model of OVX-induced bone loss assessed as trabecular bone volume per tissue volume level in tibial metaphysis at 100 ug/kg, sc QD for 4 weeks by microCT analysis (17.49 +/- 2.91 %); type: functional; settings: dose 100 µg/kg
[25] = Toxicity in C57BL6/J mouse model of OVX-induced bone loss assessed as effect on bone formation by measuring number of osteoblasts per bone surface level in femoral metaphysis at 100 ug/kg, sc QD for 4 weeks by histomorphometry (4.55 +/ 2.53 /mm); type: organism-based; settings: in vivo, 0.1 mg/kg, 672 h, dose 100 µg/kg
Mus musculus [26] = assay: Antiosteoporotic activity in C57BL6/J mouse model of OVX-induced bone loss assessed as serum CTX-1 level […] at 100 ug/kg, sc QD for 4 weeks (165.38 +/- 54.93 %); type: functional; settings: dose 100 µg/kg
[27] = Toxicity in C57BL6/J mouse model of OVX-induced bone loss assessed as effect on bone formation by measuring bone formation rate per trabecular bone surface level in femoral metaphysis at 100 ug/kg, sc QD for 4 weeks by histomorphometry ([…]); type: organism-based; settings: in vivo, 0.1 mg/kg, 672 h, dose 100 µg/kg
Mus musculus [28] = assay: Antiosteoporotic activity in C57BL6/J mouse model of OVX-induced bone loss assessed as trabecular bone volume per tissue volume level in femoral metaphysis at 100 ug/kg, sc QD for 4 weeks by histomorphometry (11.67 +/- 2.37%); type: functional; settings: dose 100 µg/kg

Cn1cc(CN2CC[C@@]3(C2)[C@@H](O)CN(c2ccccc2)S3(=O)=O)c2ccccc21 (racemic)
inhibition [1]: inactive | inhibition (Osteoclast [2]): Active

O=S1(=O)N(c2ccccc2)C[C@H](O)[C@]12CCN(Cc1ccc(Cl)c(Cl)c1)C2 (racemic)
inhibition [1]: 67% | inhibition [3]: Active | inhibition [4]: inactive | inhibition (Osteoclast [2]): Active | Activity [5]: Toxic

NCCCC(O)(P(=O)(O)O)P(=O)(O)O
inhibition [3]: Active

COc1ccc(N2CCC3(CCN(Cc4cccc(Cl)c4)C3)C2=O)cc1C (stereo unspecified)
Activity [6]: Toxic | inhibition [1]: inactive | inhibition (Osteoclast [2]): Active

O=S1(=O)N(c2ccccc2)C[C@H](O)[C@]12CCN(Cc1ccccc1Cl)C2 (racemic)
inhibition [1]: inactive | inhibition (Osteoclast [2]): Active

O=C1N(c2cccc(F)c2)CCC12CCN(Cc1cccc(Cl)c1)C2 (stereo unspecified)
Activity [6]: Toxic | inhibition [1]: inactive | inhibition (Osteoclast [2]): Active

O=S1(=O)N(c2ccccc2)C[C@H](O)[C@]12CCN(Cc1ccc3c(c1)CCC3)C2 (racemic)
inhibition [1]: inactive | inhibition (Osteoclast [2]): Active

O=S1(=O)N(c2ccccc2)C[C@H](O)[C@]12CCN(Cc1cccc(Cl)c1)C2 (racemic)
IC50 [7]: 24 µM | inhibition [1]: inactive | inhibition (Osteoclast [2]): Active | inhibition (Osteoclast [8]): Active | inhibition [9]: Active | inhibition [10]: Active | inhibition [11]: inactive

O=S1(=O)N(c2ccccc2)C[C@H](O)[C@]12CCN(Cc1cnc3ccccc3c1)C2 (racemic)
inhibition [1]: inactive | inhibition (Osteoclast [2]): Active

COc1ccc(CN2CC[C@@]3(C2)[C@@H](O)CN(c2ccccc2)S3(=O)=O)cc1F (racemic)
inhibition [1]: inactive | inhibition (Osteoclast [2]): Active

O.O=P(O)(O)C(O)(Cn1ccnc1)P(=O)(O)O [ZOLEDRONIC ACID]
Activity (Mus musculus [12]): 132.16 um | Activity [13]: 1.11 micrometer/day | Activity (Mus musculus [14]): 189.5 um | Activity [15]: 42.55% | Activity_index (Mus musculus [16]): 0.25 | Activity (Mus musculus [17]): -35.6 1/mm | Activity [18]: 8.51% | Activity [19]: 0.52% | Activity (Mus musculus [20]): 5.92 /millimeter | Activity_index (Mus musculus [21]): -1.36 | Activity (Mus musculus [22]): 44.8 µm | Activity [23]: Non-Toxic | Activity (Mus musculus [24]): 43.96% | Activity [25]: 0.54 /millimeter | Activity (Mus musculus [26]): 73.18% | Activity [27]: 34.28 um3/um2/yr | Activity (Mus musculus [28]): 26.19%
